Pf Dd2 inh = P. falciparum Dd2 growth inhibitors, primary screen, SYBR Green fluorescence, single dose replicates; 72 h; active compounds read low; activity change, % at 10 µM; 94,000 compounds, 2.3% hits; in the data active = activity change below about -80%
T cruzi growth = T. cruzi intracellular proliferation inhibitors, primary screen, cell-based, beta-gal Tulahuen parasites, NIH3T3 host, luminescence; T. cruzi beta-gal in NIH3T3, GalScreen luminescence, 90 h; inhibition, % at 8.34 µM; 77,000 compounds, 5.9% hits; AID 624255, 2012;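 active = mean inhibition above about 93%, with at least 55% of replicates each passing it, limit read from the data, passing the limit was not always enough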
GASC1 inh = inhibitors of GASC-1 (KDM4C) histone demethylase, primary screen, biochemical, single concentration HTS. Lysine-specific demethylase 4C (Homo sapiens), Q9H3R0. GST-KDM4C 2-372, H3K9me3 peptide, LANCE TR-FRET. inhibition, % at 12.5 µM. 96,000 compounds, 0.15% hits;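 active = mean replicate inhibition above about 25%, with at least 55% of replicates also reaching it, limit read from the data, passing the limit was not always enough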
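System: N-terminal GST-fused human GASC-1 (KDM4C) fragment, residues 2-372; amount: enzyme final amount 10 nM; incubation: reaction 30 min RT, detection step 1 h RT; medium: HEPES buffer, pH 7.5, plus ascorbate; technique: LANCE TR-FRET, Eu antibody, ULight-streptavidin, EDTA, ex 340 nm, em 618/671 nm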
IDH1 mut inh = inhibitors of IDH1 R132H reductase, primary screen, biochemical, plate reader, single point; 70,000 compounds, 0.18% hits; inhibition, % at 10 µM; diaphorase/resazurin fluorescence, 60 min; Isocitrate dehydrogenase [NADP] cytoplasmic (Homo sapiens), O75874; in the data active = inhibition above about 34%
Target sequence (O75874 whole entry R132H): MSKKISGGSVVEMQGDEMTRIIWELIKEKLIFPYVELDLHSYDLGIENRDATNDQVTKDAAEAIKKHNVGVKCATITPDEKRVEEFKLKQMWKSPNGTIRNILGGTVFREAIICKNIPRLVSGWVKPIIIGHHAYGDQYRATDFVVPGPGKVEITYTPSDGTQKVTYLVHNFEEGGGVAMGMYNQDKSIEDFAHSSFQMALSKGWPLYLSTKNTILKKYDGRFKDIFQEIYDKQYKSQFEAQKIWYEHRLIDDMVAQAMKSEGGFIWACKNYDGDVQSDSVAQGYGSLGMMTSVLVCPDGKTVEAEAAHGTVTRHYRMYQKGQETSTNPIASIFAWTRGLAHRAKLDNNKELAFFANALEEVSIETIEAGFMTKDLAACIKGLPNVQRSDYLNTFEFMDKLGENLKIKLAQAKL
Each line names hits and unclear results; the compound was inactive in the other large screens. An excerpt weighted towards active compounds, which were near 5.8% of everything screened.

C[C@H]1CN([C@@H](C)CO)C(=O)c2cccc(NC(=O)Nc3ccc(C(F)(F)F)cc3)c2O[C@H]1CN(C)S(=O)(=O)c1cccs1	none
Cc1ccc(S(=O)(=O)N(C)C[C@H]2OCCCC[C@H](C)Oc3ccc(NS(=O)(=O)c4cccs4)cc3C(=O)N([C@@H](C)CO)C[C@H]2C)cc1	Pf Dd2 inh -85 (no result: IDH1 mut inh)
C[C@H]1CN([C@@H](C)CO)C(=O)c2cccc(NS(C)(=O)=O)c2O[C@@H]1CN(C)Cc1ccc(-c2ccccc2)cc1	Pf Dd2 inh -84.0 (no result: IDH1 mut inh)
O=C(C1CCCCC1)N1CC(=O)N2[C@H](CO)[C@@H](c3ccc(C#CCc4ccccc4)cc3)[C@@H]2C1	Pf Dd2 inh -83.4 (no result: T cruzi growth, IDH1 mut inh)
CCNC(=O)[C@H]1[C@H](CO)[C@H]2Cn3c(ccc(-c4ccncc4)c3=O)[C@H]2N1Cc1ccc2c(c1)OCO2	none (no result: IDH1 mut inh)
C[C@H]1CN([C@@H](C)CO)C(=O)c2cccc(NC(=O)c3nc4ccccc4s3)c2O[C@H]1CN(C)Cc1ccc(C(=O)Nc2ccccc2N)cc1	Pf Dd2 inh -91.2, T cruzi growth 97.2 (no result: IDH1 mut inh)
C[C@H](CO)N1C[C@H](C)[C@@H](CN(C)C)Oc2cc(-c3cccc(C#N)c3)ccc2S1(=O)=O	none
CC(C)NC(=O)Nc1ccc2c(c1)C(=O)N([C@H](C)CO)C[C@H](C)[C@H](CN(C)C(=O)C1CCCCC1)OCCCC[C@@H](C)O2	none
CN1c2ccc(-c3ccccc3F)cc2[C@H]2[C@H](CCN2C(=O)Cc2ccccn2)[C@@H]1CO	none (no result: IDH1 mut inh)
C[C@@H]1CCCCO[C@H](CN(C)C)[C@H](C)CN([C@@H](C)CO)C(=O)c2cc(NC(=O)Nc3cccc4ccccc34)ccc2O1	none
CCCC#Cc1ccc2c(c1)O[C@H](CN(C)C(=O)c1ccncc1)[C@@H](C)CN([C@@H](C)CO)S2(=O)=O	none
COc1ccccc1S(=O)(=O)N(C)C[C@H]1OCc2ccccc2-c2c(n(C)c3ccccc23)C(=O)N([C@@H](C)CO)C[C@@H]1C	Pf Dd2 inh -86.6 (no result: IDH1 mut inh)
C[C@@H]1CN([C@H](C)CO)C(=O)c2cc(NC(=O)Nc3ccccc3)ccc2O[C@@H](C)CCCCO[C@@H]1CN(C)Cc1ccc(C(F)(F)F)cc1	Pf Dd2 inh -85
C[C@@H]1CN([C@@H](C)CO)C(=O)c2cccc(NC(=O)Nc3ccccc3)c2O[C@@H]1CN(C)C(=O)Nc1ccc(F)cc1	Pf Dd2 inh -91.3
C[C@H](CO)N1C[C@H](C)[C@H](CN(C)Cc2ccc(C(F)(F)F)cc2)OCCCC[C@H](C)Oc2ccc(NC(=O)Nc3ccc(F)cc3)cc2C1=O	none (no result: IDH1 mut inh)
C[C@@H]1CCCCO[C@@H](CN(C)S(=O)(=O)c2cn(C)cn2)[C@H](C)CN([C@H](C)CO)C(=O)c2cc(NC(=O)Nc3ccc(C(F)(F)F)cc3)ccc2O1	Pf Dd2 inh -88
C[C@@H]1CN([C@@H](C)CO)C(=O)c2cccc(NC(=O)c3ccc(-c4nccs4)cc3)c2O[C@@H]1CN(C)Cc1ccc(-c2ccccc2)cc1	none
C[C@@H]1CN([C@H](C)CO)C(=O)c2cc(C#Cc3ccccn3)cnc2O[C@@H]1CN(C)CC1CCCC1	none
C[C@@H]1CN([C@H](C)CO)C(=O)c2cccc(NC(=O)c3ccncc3)c2O[C@H]1CN(C)CC1CC1	none
C[C@@H]1CN([C@@H](C)CO)C(=O)c2cccc(NC(=O)Nc3cccc4ccccc34)c2O[C@@H]1CN(C)Cc1ccc(C(=O)Nc2ccccc2N)cc1	Pf Dd2 inh -92 (no result: T cruzi growth, IDH1 mut inh)
COc1ccc(S(=O)(=O)Nc2cccc3c2O[C@H](CN(C)Cc2ccc(-c4ccccc4)cc2)[C@@H](C)CN([C@H](C)CO)C3=O)cc1	Pf Dd2 inh -91.2 (no result: T cruzi growth, IDH1 mut inh)
N[C@H]1CC[C@H](CCn2cc(C3CCCCC3)nn2)O[C@@H]1CO	none
C[C@@H]1CN([C@@H](C)CO)C(=O)c2cc(NC(=O)Nc3cccc4ccccc34)ccc2O[C@@H](C)CCCCO[C@@H]1CN(C)C(=O)C1CCCCC1	Pf Dd2 inh -88 (no result: IDH1 mut inh)
COc1ccc(S(=O)(=O)N(C)C[C@H]2OCCCC[C@@H](C)Oc3ccc(NC(=O)Nc4ccc(C(F)(F)F)cc4)cc3C(=O)N([C@@H](C)CO)C[C@H]2C)cc1	Pf Dd2 inh -84.6 (no result: IDH1 mut inh)
CCCNC(=O)N1C[C@H](O)COC[C@H]2O[C@@H](CC(=O)NCc3ccc(Cl)c(Cl)c3)CC[C@@H]21	none (no result: IDH1 mut inh)
Cc1ccccc1-c1ccc2c(c1)O[C@H](CN(C)Cc1ccncc1)[C@H](C)CN([C@H](C)CO)S2(=O)=O	none
N#C[C@H]1[C@@H](c2ccc(C#CC3CCCC3)cc2)[C@@H](CO)N1S(=O)(=O)c1ccccc1	Pf Dd2 inh -83.2
C[C@@H]1CN([C@H](C)CO)C(=O)c2cc(NS(=O)(=O)c3ccccc3)ccc2O[C@@H]1CN(C)Cc1ccc(Oc2ccccc2)cc1	none
COc1cccc(NC(=O)N(C)C[C@H]2Oc3ncc(C#Cc4ccccc4)cc3C(=O)N([C@H](C)CO)C[C@H]2C)c1	none (no result: GASC1 inh, IDH1 mut inh)
C[C@@H]1CN([C@@H](C)CO)C(=O)c2cccc(NC(=O)Nc3ccc(F)cc3)c2O[C@H]1CN(C)Cc1ccc(Cl)c(Cl)c1	none (no result: IDH1 mut inh)
CCCNC(=O)N1[C@H](CO)[C@H](c2ccc(-c3ccc(C#N)cc3)cc2)[C@@H]1CNC	Pf Dd2 inh -84 (no result: T cruzi growth, IDH1 mut inh)
C[C@@H]1CN([C@@H](C)CO)C(=O)c2cccc(NC(=O)Nc3ccc(F)cc3)c2O[C@@H]1CN(C)Cc1ccc(Cl)c(Cl)c1	none
CCCNC(=O)N1C[C@@H](C)[C@H](OC)CN(C)C(=O)c2cc(NC(=O)CCC)ccc2OC[C@@H]1C	none
C/C=C/c1ccc2c(c1)O[C@@H](CN(C)Cc1ccc(F)cc1)[C@@H](C)CN([C@@H](C)CO)S2(=O)=O	none
COc1ccc(S(=O)(=O)N(C)C[C@@H]2OCCCC[C@@H](C)Oc3ccc(NC(=O)Nc4ccc(C(F)(F)F)cc4)cc3C(=O)N([C@@H](C)CO)C[C@H]2C)cc1	none (no result: IDH1 mut inh)
Cc1ccc(S(=O)(=O)N(C)C[C@@H]2OCCCC[C@H](C)Oc3ccc(NC(=O)C4CCCCC4)cc3C(=O)N([C@H](C)CO)C[C@H]2C)cc1	Pf Dd2 inh -85.6 (no result: IDH1 mut inh)
Cc1ccc(S(=O)(=O)N(C)C[C@@H]2Oc3c(NC(=O)c4ccc(-c5nccs5)cc4)cccc3C(=O)N([C@H](C)CO)C[C@@H]2C)cc1	none
C[C@@H]1CN([C@H](C)CO)C(=O)c2cc(NC(=O)Nc3ccc(C(F)(F)F)cc3)ccc2O[C@@H](C)CCCCO[C@@H]1CN(C)Cc1ccc(Cl)c(Cl)c1	Pf Dd2 inh -87 (no result: IDH1 mut inh)
COc1cccc(-c2ccc3c(c2)O[C@@H](CN(C)C(=O)C2CCC2)[C@@H](C)CN([C@H](C)CO)S3(=O)=O)c1	none
CS(=O)(=O)N1[C@H](C#N)[C@H](c2ccc(C#CC3CCCCC3)cc2)[C@H]1CO	T cruzi growth 99.1 (no result: IDH1 mut inh)
C[C@H]1CN([C@@H](C)CO)C(=O)c2cc(NC(=O)CCC(F)(F)F)ccc2O[C@H]1CN(C)C(=O)Nc1ccc(C(F)(F)F)cc1	none (no result: T cruzi growth)
